Measured values as given in ChEMBL document CHEMBL1134519, “Synthesis, nicotinic acetylcholine receptor binding, and antinociceptive properties of 2-exo-2-(2'-substituted 5'-pyridinyl)-7-azabicyclo[2.2.1]heptanes. Epibatidine analogues” (J Med Chem, 2001).

Experiments:
[1] = Hill slope value of the compound
Mus musculus [2] = organism: Mus musculus; assay: Antinociception by tail-flick test in male ICR mice after intrathecal (i.t.) injection; type: functional
In short: (§1)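 Male ICR mice injected intrathecally, free-hand between L4 and L6 while unanesthetized. Tail-flick latency was read before treatment (control 2-4 s) and 5 min after injection, with a 10 s cutoff. The result was expressed as %MPE = [(test − control)/(10 − control)] × 100. There were 8-12 mice per dose and at least four doses, and ED50 with 95% CL came from unweighted least-squares linear regression.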

[3] = target: T1, Neuronal acetylcholine receptor; alpha4/beta2 (Rattus norvegicus, UniProt P09483+P12390); assay: Inhibition of [3H]-nicotine binding at the nicotinic acetylcholine receptor alpha4-beta2; type: protein-complex assay
[4] = target: T1, Neuronal acetylcholine receptor; alpha4/beta2; assay: Non-specific binding in presence of 300 uM nicotine at nicotinic acetylcholine receptor alpha4-beta2 in rat cerebral cortex membranes; type: cell membranes, Membrane
[5] = target: T1, Neuronal acetylcholine receptor; alpha4/beta2; assay: Inhibition of [3H]epibatidine binding at the nicotinic acetylcholine receptor alpha4-beta2 in male rat cerebral cortex; type: tissue-based
[6] = target: T1, Neuronal acetylcholine receptor; alpha4/beta2; assay: Inhibition of […] binding at the nicotinic acetylcholine receptor alpha4-beta2 in male rat cerebral cortex; type: tissue-based
In short: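 Male rat cerebral cortex homogenate (3 mg wet weight) was incubated with 0.5 nM [3H]epibatidine and 10-12 test concentrations, in buffer at pH 7.4 with 1% DMSO final, for 4 h at room temperature. Nonspecific binding was defined with 300 µM (-)-nicotine. Samples were filtered on PEI-soaked GF/B and counted by scintillation. IC50 came from at least three independent experiments by nonlinear regression, and Ki by Cheng-Prusoff.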

Mus musculus [7] = assay: Antinociception by tail-flick test in male ICR mice after intrathecal (i.t.) injection at 112 mg/kg; type: functional; in short: as §1
Mus musculus [8] = assay: Antinociception by tail-flick test in male ICR mice after intrathecal (i.t.) injection, at 32.5 mg/kg; type: functional; in short: as §1

T1 sequence (P09483 whole entry): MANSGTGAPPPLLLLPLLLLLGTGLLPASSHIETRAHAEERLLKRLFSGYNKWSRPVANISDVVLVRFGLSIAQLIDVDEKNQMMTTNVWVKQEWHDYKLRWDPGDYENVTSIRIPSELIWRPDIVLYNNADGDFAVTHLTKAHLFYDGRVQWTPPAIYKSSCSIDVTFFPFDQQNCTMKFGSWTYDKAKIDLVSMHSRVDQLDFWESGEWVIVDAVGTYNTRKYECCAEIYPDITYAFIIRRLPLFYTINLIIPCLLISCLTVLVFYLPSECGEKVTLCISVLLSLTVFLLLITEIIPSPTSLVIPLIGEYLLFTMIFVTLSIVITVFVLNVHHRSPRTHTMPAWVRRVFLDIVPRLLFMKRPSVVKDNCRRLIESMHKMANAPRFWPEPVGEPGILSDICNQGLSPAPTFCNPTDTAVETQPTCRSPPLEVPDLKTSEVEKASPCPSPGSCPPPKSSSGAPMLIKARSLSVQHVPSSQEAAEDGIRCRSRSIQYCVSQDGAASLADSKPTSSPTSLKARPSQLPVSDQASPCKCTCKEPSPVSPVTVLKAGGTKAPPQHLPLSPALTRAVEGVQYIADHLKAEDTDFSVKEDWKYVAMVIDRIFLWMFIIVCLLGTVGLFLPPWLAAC
T1 sequence (P12390 whole entry): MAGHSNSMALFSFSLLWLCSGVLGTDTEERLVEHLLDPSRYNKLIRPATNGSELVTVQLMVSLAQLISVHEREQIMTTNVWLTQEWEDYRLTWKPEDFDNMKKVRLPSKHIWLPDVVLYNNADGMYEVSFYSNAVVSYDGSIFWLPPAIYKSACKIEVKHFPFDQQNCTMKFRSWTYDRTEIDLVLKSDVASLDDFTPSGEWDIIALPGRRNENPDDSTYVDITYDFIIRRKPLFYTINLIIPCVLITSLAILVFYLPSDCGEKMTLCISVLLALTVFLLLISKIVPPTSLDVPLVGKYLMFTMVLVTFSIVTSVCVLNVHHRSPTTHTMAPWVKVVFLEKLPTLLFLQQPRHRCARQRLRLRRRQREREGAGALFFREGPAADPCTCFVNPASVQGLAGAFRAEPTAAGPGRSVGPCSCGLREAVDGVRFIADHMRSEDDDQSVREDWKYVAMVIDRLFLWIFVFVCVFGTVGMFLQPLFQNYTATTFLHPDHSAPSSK

SMILES	Hill coefficient [1]	ED50 (Mus musculus [2]) [nM mouse-1]	Ki [3] [nM]	also measured
Fc1ccc(C2CC3CCC2N3)cn1 (stereo not drawn)	0.9	0.31	–	–
CN1CCCC1c1ccc(F)nc1 (stereo not drawn)	–	–	1.03	–
c1cncc(C2CC3CCC2N3)c1 (stereo not drawn) [DESCHLOROEPIBATIDINE]	0.8	0.2	–	Ki [4]: 0.031 nM; Ki [5]: 0.02 nM
O=c1ccc(C2CC3CCC2N3)c[nH]1 (stereo not drawn)	–	–	–	Ki [6]: 107 nM
Nc1ccc(C2CC3CCC2N3)cn1 (stereo not drawn)	1	–	–	inhibition in vivo at 112 mg/kg (Mus musculus [7]): 27%; Ki [5]: 1.3 nM
Clc1ccc([C@@H]2C[C@H]3CC[C@@H]2N3)cn1 [(+)-EPIBATIDINE]	–	0.5	–	–
CN1CCCC1c1ccc(Cl)nc1 (stereo not drawn)	–	–	0.63	–
Clc1ccc([C@H]2C[C@@H]3CC[C@H]2N3)cn1 [(-)-EPIBATIDINE]	–	0.6	–	–
CN1CCCC1c1ccc(O)nc1 (stereo not drawn)	–	–	1070	–
Brc1ccc(C2CC3CCC2N3)cn1 (stereo not drawn)	0.9	0.33	–	Ki [5]: 0.023 nM
Oc1ccc(C2CC3CCC2N3)cn1 (stereo not drawn)	1	52.4	–	–
CN1CCC[C@H]1c1cccnc1 [NICOTINE]	0.9	74	–	–
CN1CCCC1c1ccc(N)nc1 (stereo not drawn)	–	–	81	–
CN(C)c1ccc(C2CC3CCC2N3)cn1 (stereo not drawn)	1	–	–	inhibition in vivo at 32.5 mg/kg (Mus musculus [8]): 10%
CN1CCCC1c1ccc(Br)nc1 (stereo not drawn)	–	–	0.45	–
Ic1ccc(C2CC3CCC2N3)cn1 (stereo not drawn)	–	–	–	Ki [4]: 0.48 nM; Ki [5]: 0.07 nM
